Laboratory results as given in ChEMBL document CHEMBL2380272, “Biological evaluation of bisbenzaldehydes against four Mycobacterium species” (Eur J Med Chem, 2013).
Values after ≈ are worked out from the molar mass of the structure shown.

Columns and labels:
[1] = Genotoxicity in human HepG2/C3A cells assessed as DNA fragmentation at 0.3 uM after 24 hrs by alkaline comet assay (reference value: 6.65%); format: toxicity, cell-based
Summary of the method: (§1)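 Alkaline comet assay. C3A cells, 40,000/well, recovered overnight, then exposed 24 h at 37 °C, 5% CO2 to 0.1–10 µM final, diluted in DMEM + 10% FCS from 1 mM DMSO stock. Cells embedded in low-melting agarose, lysed 1 h, denatured 40 min at pH > 13, electrophoresed 20 min at 300 mA, about 17 °C. Gel red stain, % tail DNA scored by fluorescence microscopy. EMS 0.5 and 0.75 mM as positive control. Mann–Whitney U test.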

[2] = system: Mycobacterium tuberculosis; test: Antimycobacterial activity against Mycobacterium tuberculosis H37Rv ATCC 27294 assessed as growth inhibition at 0.1 uM after 6 days by luciferase reporter gene assay relative to control; format: functional; settings: H37Rv ATCC 27294, 144 h, read-out: GI
Summary of the method: (§2)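 Luminescent M. tb H37Rv (hsp60-driven luciferase) in 7H9 + 10% FCS was seeded at 50 000 RLU/mL. Compounds were tested at 10, 1 and 0.1 µM from 10 mM DMSO stocks. After 6 days, luminescence was read with 1% n-decanal. Growth inhibition (%) was expressed against untreated culture, with triplicates.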

[3] = Cytotoxicity against human HepG2/C3A cells assessed as cell viability at 120 uM after 24 hrs by neutral red uptake assay relative to control; format: cell-based; settings: read-out: Activity
Summary of the method: (§3)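 C3A cells grown in DMEM + 10% FCS, 40 000 cells/well, recovered overnight at 37 °C, 5% CO2. Exposed 24 h to serial dilutions in DMEM + 10% FCS from 18 mM DMSO stocks, DMSO limited to 1%. Neutral red added for 3 h, cells washed, dye extracted with ethanol/acetic acid (50%/1%), OD read at 540 nm with 620 nm reference. Viability expressed as % of untreated cells.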

[4] = Genotoxicity in human HepG2/C3A cells assessed as DNA fragmentation at 0.1 uM after 24 hrs by alkaline comet assay (reference value: 6.65%); format: toxicity, cell-based; summary of the method: as §1
[5] = Cytotoxicity against human HepG2/C3A cells assessed as cell viability at 180 uM after 24 hrs by neutral red uptake assay relative to control; format: cell-based; settings: read-out: Activity; summary of the method: as §3
[6] = system: Mycobacterium tuberculosis; test: Antimycobacterial activity against Mycobacterium tuberculosis H37Rv infected in mouse J774.A1 cells at 1 MOI assessed as intracellular bacterial growth inhibition at 1 uM after 1 hr by luciferase reporter gene assay relative to control; format: functional; settings: J774.A1, 1 h, read-out: GI
[7] = system: Salmonella typhimurium; test: Genotoxicity in recombinant Salmonella typhimurium TA104 expressing Vibrio fisheri luxabcd genes under transcriptional control of recN2-4 promoter assessed as concentration required to cause DNA damage measured every 5 mins for 4 hrs by vitotox assay in presence of S9 fraction; format: toxicity, organism-based; settings: salmonella enterica subsp. enterica serovar typhimurium, s9, 4 h
Summary of the method: (§4)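 VITOTOX genox strain TA104 recN2-4 (recN promoter driving lux). Grown 16 h at 36 °C in poor LB, diluted 125-fold and shaken 1 h, then diluted 10-fold; rat aroclor S9 added for +S9 runs. Incubated at 30 °C with light read every 5 min for 4 h. Signal/noise = exposed over unexposed light. Highest concentration tested 10 µM.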

[8] = system: Mycobacterium avium subsp. paratuberculosis; test: Antimycobacterial activity against Mycobacterium avium subsp. paratuberculosis ATCC 19698 assessed as growth inhibition after 6 days by luciferase reporter gene assay; format: functional; settings: ATCC 19698, 144 h
Summary of the method: (§5)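 Mycobacteria carrying the pSMT1 luciferase reporter plasmid. Compounds came from 10 mM DMSO stocks and were serially diluted in 7H9 + 10% FCS. Thawed bacteria were filtered, recovered 1 h at 37 °C, then added at 50 000 RLU/mL. After 6 days of culture, light was read for 10 s after adding 1% n-decanal. Triplicates were run, and MIC50 was the concentration giving 50% growth inhibition.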

[9] = Selectivity index, ratio of NI50 for human HepG2/C3A cells to MIC50 for Mycobacterium tuberculosis H37Rv ATCC 27294; format: functional
[10] = Potency index, ratio of MIC50 for Mycobacterium avium subsp. avium ATCC 15769 to MIC50 for Mycobacterium bovis AN5; format: functional
[11] = system: Mycobacterium tuberculosis; test: Antimycobacterial activity against Mycobacterium tuberculosis H37Rv ATCC 27294 assessed as growth inhibition at 10 uM after 6 days by luciferase reporter gene assay relative to control; format: functional; settings: H37Rv ATCC 27294, 144 h, read-out: GI; summary of the method: as §2
[12] = system: Mycobacterium tuberculosis; test: Antimycobacterial activity against Mycobacterium tuberculosis H37Rv infected in mouse J774.A1 cells at 1 MOI assessed as intracellular bacterial growth inhibition at 10 uM after 1 hr by luciferase reporter gene assay relative to control; format: functional; settings: J774.A1, 1 h, read-out: GI
[13] = Genotoxicity in human HepG2/C3A cells assessed as DNA fragmentation at 1 uM after 24 hrs by alkaline comet assay (reference value: 6.65%); format: toxicity, cell-based; summary of the method: as §1
[14] = system: Mycobacterium tuberculosis; test: Antimycobacterial activity against Mycobacterium tuberculosis H37Rv infected in mouse J774.A1 cells at 1 MOI assessed as intracellular bacterial growth inhibition at 0.1 uM after 1 hr by luciferase reporter gene assay relative to control; format: functional; settings: J774.A1, 1 h, read-out: GI
[15] = Potency index, ratio of MIC50 for Mycobacterium avium subsp. paratuberculosis ATCC 19698 to MIC50 for Mycobacterium bovis AN5; format: functional
[16] = Toxicity in recombinant Salmonella typhimurium TA104 expressing luxabcd genes under transcriptional control of constitutive pr1 promoter assessed as concentration required to reduce cell viability measured every 5 mins for 4 hrs by vitotox assay in presence of S9 fraction; format: organism-based; settings: salmonella enterica subsp. enterica serovar typhimurium; read-out: Activity
Summary of the method: (§6)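 Cytox strain TA104 pr1 (constitutive promoter driving lux), run alongside the genox strain. Grown in poor LB at 36 °C for 16 h, diluted 125-fold and shaken 1 h, then diluted 10-fold, with or without aroclor-rat S9. Luminescence read at 30 °C every 5 min over 4 h; a drop in light signal indicates reduced viability. Top concentration 10 µM.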

[17] = system: Salmonella typhimurium; test: Genotoxicity in recombinant Salmonella typhimurium TA104 expressing Vibrio fisheri luxabcd genes under transcriptional control of recN2-4 promoter assessed as concentration required to cause DNA damage measured every 5 mins for 4 hrs by vitotox assay in absence of S9 fraction; format: toxicity, organism-based; settings: salmonella enterica subsp. enterica serovar typhimurium; summary of the method: as §4
[18] = system: Mycobacterium tuberculosis; test: Antimycobacterial activity against Mycobacterium tuberculosis H37Rv ATCC 27294 assessed as growth inhibition after 6 days by luciferase reporter gene assay; format: functional; settings: H37Rv ATCC 27294, 144 h; summary of the method: as §5
[19] = Genotoxicity in human HepG2/C3A cells assessed as DNA fragmentation at 10 uM after 24 hrs by alkaline comet assay (reference value: 6.65%); format: toxicity, cell-based; summary of the method: as §1
[20] = system: Salmonella typhimurium; test: Toxicity in recombinant Salmonella typhimurium TA104 expressing luxabcd genes under transcriptional control of constitutive pr1 promoter assessed as concentration required to reduce cell viability measured every 5 mins for 4 hrs by vitotox assay in absence of S9 fraction; format: organism-based; settings: salmonella enterica subsp. enterica serovar typhimurium; summary of the method: as §6
[21] = Genotoxicity in human HepG2/C3A cells assessed as DNA fragmentation at 3 uM after 24 hrs by alkaline comet assay (reference value: 6.65%); format: toxicity, cell-based; summary of the method: as §1
[22] = system: Mycobacterium ulcerans; test: Antimycobacterial activity against Mycobacterium ulcerans 1615 assessed as growth inhibition after 6 days by luciferase reporter gene assay; format: functional; settings: Mycobacterium ulcerans, 1615, 144 h
Summary of the method: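 M. ulcerans 1615 carrying pSMT1 luciferase reporter plasmid, stock grown as surface pellicle on Sauton medium, cultured at 32 °C. Serial compound dilutions in 7H9 + 10% FCS from 10 mM DMSO stocks, tested in triplicate. Filtered bacteria added at 50 000 RLU/mL. After 6 days, wells collected and washed with PBS, 1% n-decanal in ethanol added, light read over 10 s. MIC50 = concentration giving 50% inhibition versus untreated.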

[23] = Cytotoxicity against human HepG2/C3A cells assessed as cell viability at 60 uM after 24 hrs by neutral red uptake assay relative to control; format: cell-based; settings: read-out: Activity; summary of the method: as §3
[24] = Antimycobacterial activity against Mycobacterium avium subsp. avium ATCC 15769 assessed as growth inhibition after 6 days by luciferase reporter gene assay; format: functional; settings: ATCC 15769, 144 h; summary of the method: as §5
[25] = system: Mycobacterium tuberculosis; test: Antimycobacterial activity against Mycobacterium tuberculosis H37Rv ATCC 27294 assessed as growth inhibition at 1 uM after 6 days by luciferase reporter gene assay relative to control; format: functional; settings: H37Rv ATCC 27294, 144 h, read-out: GI; summary of the method: as §2

SMILES: O=Cc1ccc(OCCCCCCCCCCCCOc2ccc(C=O)cc2)cc1
- Activity [1]: 7.64%
- inhibition of growth at 0.1 µM [2]: 26%
- viability at 24 h, 120 µM [3]: 89.9%
- Activity [4]: 5.72%
- viability at 24 h, 180 µM [5]: 68.1%
- percent inhibition of intracellular bacterial growth at 1 µM [6]: 53.1%
- Activity [7]: > 10 µM
- MIC50 [8]: 4.75 µM (≈ 1.95 µg/mL)
- Selectivity Index [9]: >346.2
- Ratio [10]: 5
- inhibition of growth at 10 µM [11]: 100%
- intracellular bacterial growth inhibition at 10 µM [12]: 74%
- Activity [13]: 7.62%
- intracellular bacterial growth inhibition at 0.1 µM [14]: 13.5%
- Ratio [15]: 5
- MCC at 4 h [16]: > 10 µM
- Activity [17]: > 10 µM
- MIC50 [18]: 0.52 µM (≈ 0.213 µg/mL)
- Activity [19]: 6.97%
- Activity [20]: > 10 µM
- Activity [21]: 7.44%
- MIC50 [22]: 8.21 µM (≈ 3.37 µg/mL)
- viability at 24 h, 60 µM [23]: 101%
- MIC50 [24]: 5.01 µM (≈ 2.06 µg/mL)
- inhibition of growth at 1 µM [25]: 81%
